Published values pooled from the literature.
Compare with care: the assays were run in different laboratories. pIC50: −log10 of the molar value.
Effect on: cell growth or viability

Compound | cell line | technique | time | pIC50
CC(C)n1ncnc1-c1cn2c(n1)-c1ccc(O[C@@H](C)C(N)=O)cc1OCC2 | SW48 | ATP luminescence | 96 h | 7.68
CC[C@]1(O)C[C@H]2CN(CCc3c([nH]c4ccccc34)[C@@](C(=O)OC)(c3cc4c(cc3OC)N(C=O)[C@H]3[C@@](O)(C(=O)OC)[C@H](OC(C)=O)[C@]5(CC)C=CCN6CC[C@]43[C@@H]65)C2)C1 | BXPC-3 | fluorescence | 72 h | 8.70
CN(C(=O)COC(=O)/C=C/c1cccc([N+](=O)[O-])c1)C1CCS(=O)(=O)C1 (centres unmarked) | DLD-1 | ATP luminescence | 48 h | 5.80
CCN(CC)CCCC(C)Nc1cnc(C(=O)Nc2cc(F)cc3cccnc23)cn1 (centres unmarked) | BXPC-3 | MTT | – | 5.14
C[C@H]1[C@H](C)CC[C@]2(C(=O)O)CC[C@]3(C)C(=CC[C@@H]4[C@@]5(C)CC[C@H](O)C(C)(C)[C@@H]5CC[C@]43C)[C@H]12 | DLD-1 | – | 48 h | 4.89
CN(C)C/C=C/C(=O)Nc1cc2c(Nc3ccc(F)c(Cl)c3)ncnc2cc1O[C@H]1CCOC1 | SW620/AD300 | MTT | 72 h | 5.37
CNc1ncc2cc(-c3ccc(-c4cccc(C)n4)cc3Cl)c(=O)n(C[C@H]3OC[C@H](N)CO3)c2n1 | BXPC-3 | MTT | 24 h | 4.69
CCC[C@H](Nc1nc(-c2ccc(NC(=O)NCC)c(OC)c2)ncc1C)c1cccnc1 | BXPC-3 | fluorescence | 72 h | 7.43
CC(C)C[C@H](NC(=O)[C@H](Cc1ccccc1)NC(=O)c1cnccn1)B(O)O | BEN | ATP luminescence | – | 7.17
CCN1C(=O)N(c2c(F)c(OC)cc(OC)c2F)Cc2cnc3[nH]c(CN4CCOCC4)cc3c21 | MFE-296 | ATP luminescence | 96 h | 7.25
C[C@H](NC(=O)c1cccc2ccccc12)C(=O)Nc1ccccc1Oc1ccccc1 | SK-N-FI | – | – | 5.52
Cc1nc(Nc2ncc(C(=O)Nc3c(C)cccc3Cl)s2)cc(N2CCN(CCO)CC2)n1 | BXPC-3 | MTT | – | 7.34
COc1cc(Nc2nccc(-c3cnn4nc(OC)ccc34)n2)cc(C(F)(F)F)c1 | NCI-H838 | ATP luminescence | – | 6.33
COc1cc([C@@H]2c3cc4c(cc3[C@@H](O[C@@H]3O[C@@H]5CO[C@@H](C)O[C@H]5[C@H](O)[C@H]3O)[C@H]3COC(=O)[C@H]23)OCO4)cc(OC)c1O | DLD-1 | fluorescence | 48 h | 5.89
